Laboratory results from ChEMBL document CHEMBL1147099, “In vitro and in vivo antibacterial activities of heteroaryl isothiazolones against resistant gram-positive pathogens” (Antimicrob Agents Chemother, 2007).
≈ marks a conversion by molar mass, not a printed value.

What was measured:
Assay type in all cases: functional
Legionella pneumophila = test: Antibacterial activity against Legionella pneumophila after 24 hrs by broth microdilution method
[1] = test system: Mycoplasmoides pneumoniae; test: Antibacterial activity against Mycoplasma pneumoniae after 24 hrs by broth microdilution method
Acinetobacter baumannii = test: Antibacterial activity against Acinetobacter baumannii after 24 hrs by broth microdilution method
Summary of the method: (§1)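 CLSI broth microdilution in cation-adjusted Mueller-Hinton II broth, final inoculum about 5 × 10^5 CFU/ml for most strains; streptococci supplemented with 2–5% lysed horse blood, H. influenzae in Haemophilus test medium. Aerobic incubation at 35–37°C for 24 h; MIC = lowest concentration with no visible growth.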

Escherichia coli = test: Antibacterial activity against Escherichia coli after 24 hrs by broth microdilution method; summary of the method: as §1
Pseudomonas aeruginosa = test: Antibacterial activity against Pseudomonas aeruginosa after 24 hrs by broth microdilution method; summary of the method: as §1
Moraxella catarrhalis = test: Antibacterial activity against Moraxella catarrhalis after 24 hrs by broth microdilution method; summary of the method: as §1
Enterobacter sp. = test: Antibacterial activity against Enterobacter sp.
Summary of the method: (§2)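 Aerobic isolates run by CLSI broth microdilution in cation-adjusted Mueller-Hinton II broth (streptococci plus 2–5% lysed horse blood), about 5 × 10^5 CFU/ml final; 24 h at 35–37°C aerobically; MIC read as lowest concentration without visible growth.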

Klebsiella pneumoniae = test: Antibacterial activity against Klebsiella pneumoniae; summary of the method: as §2
Haemophilus influenzae = test: Antibacterial activity against Haemophilus influenzae after 24 hrs by broth microdilution method; summary of the method: as §1
Enterococcus faecalis = test: Antibacterial activity against Enterococcus faecalis; summary of the method: as §2
Neisseria meningitidis = test: Antibacterial activity against Neisseria meningitidis after 24 hrs by broth microdilution method; summary of the method: as §1
Enterococcus faecium = test: Antibacterial activity against Enterococcus faecium; summary of the method: as §2
Staphylococcus aureus [2] = test: Antibacterial activity against methicillin-resistant Staphylococcus aureus after 24 hrs by broth microdilution method
Summary of the method: (§3)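 Broth microdilution per CLSI in cation-adjusted Mueller-Hinton II broth, final inoculum approximately 5 × 10^5 CFU/ml. Plates were incubated aerobically at 35 to 37°C for 24 h. MIC was the lowest concentration giving no visible growth. Reserpine, where used, was at a final concentration of 20 μg/ml.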

Streptococcus viridans = test: Antibacterial activity against Streptococcus viridans after 24 hrs by broth microdilution method; summary of the method: as §1
Staphylococcus aureus [3] = test: Antibacterial activity against methicillin-susceptible Staphylococcus aureus after 24 hrs by broth microdilution method; summary of the method: as §3
Streptococcus pneumoniae = test: Antibacterial activity against Streptococcus pneumoniae by agar dilution method
Streptococcus pyogenes = test: Antibacterial activity against Streptococcus pyogenes; summary of the method: as §2
Staphylococcus aureus [4] = test: Antibacterial activity against ethidium bromide-resistant Staphylococcus aureus BSA678 after 24 hrs by broth microdilution method; conditions: BSA678, 24 h; summary of the method: as §3
Staphylococcus aureus [5] = test: Antibacterial activity against […] Staphylococcus aureus ATCC 29213 in presence of 20 ug/ml reserpine after 24 hrs by broth microdilution method; conditions: ATCC 29213, 24 h; summary of the method: as §3
Staphylococcus aureus [6] = test: Antibacterial activity against ethidium bromide-resistant Staphylococcus aureus Mu50 after 24 hrs by broth microdilution method; conditions: Mu50, 24 h; summary of the method: as §3
Staphylococcus aureus [7] = test: Antibacterial activity against ethidium bromide-resistant Staphylococcus aureus BSA643 after 24 hrs by broth microdilution method; conditions: BSA643, 24 h; summary of the method: as §3
Staphylococcus aureus [8] = test: Antibacterial activity against ethidium bromide-resistant Staphylococcus aureus Mu50 in presence of 20 ug/ml reserpine after 24 hrs by broth microdilution method; conditions: Mu50, 24 h; summary of the method: as §3
Staphylococcus aureus [9] = test: Antibacterial activity against […] Staphylococcus aureus ATCC 29213 after 24 hrs by broth microdilution method; conditions: ATCC 29213, 24 h; summary of the method: as §3
Neisseria gonorrhoeae = test: Antibacterial activity against Neisseria gonorrhoeae after 24 hrs by broth microdilution method; summary of the method: as §1
Clostridioides difficile = test: Antibacterial activity against Clostridium difficile by agar dilution method
Summary of the method: (§4)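 Anaerobes by CLSI agar dilution on brucella agar with hemin, vitamin K and 5% laked sheep blood; inoculum from 24-h enriched blood agar colonies resuspended in brucella broth to 0.5 McFarland. Plates incubated anaerobically at 35–37°C for 48 h.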

Cutibacterium acnes = test: Antibacterial activity against Propionibacterium acnes; summary of the method: as §4

SMILES	MIC (Legionella pneumophila) [µg/mL]	MIC [1] [µg/mL]	MIC50 (Acinetobacter baumannii) [µg/mL]	MIC90 (Acinetobacter baumannii) [µg/mL]	MIC50 (Escherichia coli) [µg/mL]	MIC50 (Pseudomonas aeruginosa) [µg/mL]	MIC90 (Pseudomonas aeruginosa) [µg/mL]	MIC50 (Moraxella catarrhalis) [µg/mL]	MIC90 (Moraxella catarrhalis) [µg/mL]	MIC50 (Enterobacter sp.) [µg/mL]	MIC90 (Enterobacter sp.) [µg/mL]	MIC50 (Klebsiella pneumoniae) [µg/mL]	MIC90 (Klebsiella pneumoniae) [µg/mL]	MIC50 (Haemophilus influenzae) [µg/mL]	MIC90 (Haemophilus influenzae) [µg/mL]	MIC50 (Neisseria meningitidis) [µg/mL]	MIC90 (Neisseria meningitidis) [µg/mL]	MIC50 (Streptococcus viridans) [µg/mL]	MIC90 (Streptococcus viridans) [µg/mL]	MIC50 (Streptococcus pneumoniae) [µg/mL]	also measured
C[C@H]1c2cccc(O)c2C(=O)C2=C(O)[C@]3(O)C(=O)C(C(N)=O)=C(O)[C@@H](N(C)C)[C@@H]3[C@@H](O)[C@@H]21.O [DOXYCYCLINE]	1	0.25																			
CC1(C)S[C@@H]2[C@H](NC(=O)[C@H](N)c3ccccc3)C(=O)N2[C@H]1C(=O)O [AMPICILLIN]			16 (≈ 45.8 µM)	> 32	4 (≈ 11.4 µM)	> 32	> 32	4 (≈ 11.4 µM)	8 (≈ 22.9 µM)	> 32	> 32	> 32	> 32	> 16	> 16						MIC90 (Escherichia coli): > 32 µg/mL
C[C@H]1COc2c(N3CCN(C)CC3)c(F)cc3c(=O)c(C(=O)O)cn1c23.C[C@H]1COc2c(N3CCN(C)CC3)c(F)cc3c(=O)c(C(=O)O)cn1c23.O [LEVOFLOXACIN]	0.015	0.5	0.25	> 8	0.03	0.5	> 8	0.03	0.06	0.03	0.5	> 0.25	> 2	0.015	0.03	≤ 0.12	≤ 0.12	1	1	1	MIC50 (Enterococcus faecalis): 16 µg/mL; MIC90 (Enterococcus faecalis): > 16 µg/mL; MIC50 (Enterococcus faecium): > 16 µg/mL; MIC90 (Enterococcus faecium): > 16 µg/mL; MIC50 (Staphylococcus aureus [2]): 16 µg/mL; MIC50 (Staphylococcus aureus [3]): 0.25 µg/mL; MIC90 (Staphylococcus aureus [3]): > 16 µg/mL; MIC90 (Streptococcus pneumoniae): 1 µg/mL; MIC50 (Streptococcus pyogenes): 0.5 µg/mL; MIC90 (Streptococcus pyogenes): 1 µg/mL
CC[n+]1c(-c2ccccc2)c2cc(N)ccc2c2ccc(N)cc21.[Br-] [HOMIDIUM BROMIDE]																					MIC (Staphylococcus aureus [4]): 4 µg/mL; MIC (Staphylococcus aureus [5]): 0.03 µg/mL; MIC (Staphylococcus aureus [6]): 64 µg/mL; MIC (Staphylococcus aureus [7]): 16 µg/mL; MIC (Staphylococcus aureus [8]): 64 µg/mL; MIC (Staphylococcus aureus [9]): 4 µg/mL
CO/N=C(\C(=O)N[C@@H]1C(=O)N2C(C(=O)O)=C(CSc3nc(=O)c(O)nn3C)CS[C@H]12)c1csc(N)n1 [CEFTRIAXONE]			8 (≈ 14.4 µM)	> 64	0.06 (≈ 0.108 µM)	64 (≈ 115 µM)	> 64	0.5 (≈ 0.902 µM)	1 (≈ 1.8 µM)	0.12 (≈ 0.216 µM)	> 64	16 (≈ 28.9 µM)	32 (≈ 57.7 µM)	< 0.008	0.015 (≈ 0.027 µM)			0.12 (≈ 0.216 µM)	1 (≈ 1.8 µM)	0.12 (≈ 0.216 µM)	MIC90 (Escherichia coli): 0.06 µg/mL (≈ 0.108 µM); MIC50 (Neisseria gonorrhoeae): 0.004 µg/mL (≈ 0.00721 µM); MIC90 (Neisseria gonorrhoeae): 0.03 µg/mL (≈ 0.0541 µM); MIC90 (Streptococcus pneumoniae): > 2 µg/mL; MIC50 (Streptococcus pyogenes): 0.03 µg/mL (≈ 0.0541 µM); MIC90 (Streptococcus pyogenes): 0.03 µg/mL (≈ 0.0541 µM)
CC[C@H]1OC(=O)[C@H](C)[C@@H](O[C@H]2C[C@@](C)(OC)[C@@H](O)[C@H](C)O2)[C@H](C)[C@@H](O[C@@H]2O[C@H](C)C[C@H](N(C)C)[C@H]2O)[C@](C)(O)C[C@@H](C)CN(C)[C@H](C)[C@@H](O)[C@]1(C)O [AZITHROMYCIN]	0.12 (≈ 0.16 µM)	≤ 0.004						0.015 (≈ 0.02 µM)	0.03 (≈ 0.0401 µM)					0.5 (≈ 0.668 µM)	2 (≈ 2.67 µM)	0.5 (≈ 0.668 µM)	1 (≈ 1.34 µM)	1 (≈ 1.34 µM)	4 (≈ 5.34 µM)	4 (≈ 5.34 µM)	MIC50 (Enterococcus faecalis): 4 µg/mL (≈ 5.34 µM); MIC90 (Enterococcus faecalis): > 16 µg/mL; MIC50 (Neisseria gonorrhoeae): 0.06 µg/mL (≈ 0.0801 µM); MIC90 (Neisseria gonorrhoeae): 0.12 µg/mL (≈ 0.16 µM); MIC50 (Enterococcus faecium): > 16 µg/mL; MIC90 (Enterococcus faecium): > 16 µg/mL; MIC50 (Staphylococcus aureus [2]): > 8 µg/mL; MIC50 (Staphylococcus aureus [3]): 1 µg/mL (≈ 1.34 µM); MIC90 (Staphylococcus aureus [3]): > 8 µg/mL; MIC90 (Streptococcus pneumoniae): > 8 µg/mL; MIC50 (Streptococcus pyogenes): 0.12 µg/mL (≈ 0.16 µM); MIC90 (Streptococcus pyogenes): > 8 µg/mL
Cc1ncc([N+](=O)[O-])n1CCO [METRONIDAZOLE]																					MIC50 (Clostridioides difficile): 0.5 µg/mL (≈ 2.92 µM); MIC90 (Clostridioides difficile): 0.5 µg/mL (≈ 2.92 µM); MIC50 (Cutibacterium acnes): > 64 µg/mL; MIC90 (Cutibacterium acnes): > 64 µg/mL
CO/N=C(\C(=O)N[C@@H]1C(=O)N2C(C(=O)[O-])=C(C[N+]3(C)CCCC3)CS[C@H]12)c1csc(N)n1 [CEFEPIME]			2 (≈ 4.16 µM)	32 (≈ 66.6 µM)						0.06 (≈ 0.125 µM)	4 (≈ 8.32 µM)	0.5 (≈ 1.04 µM)	32 (≈ 66.6 µM)								
C[C@@H](O)[C@H]1C(=O)N2C(C(=O)O)=C(S[C@@H]3CN[C@H](C(=O)N(C)C)C3)[C@H](C)[C@H]12 [MEROPENEM]																0.008 (≈ 0.0209 µM)	0.015 (≈ 0.0391 µM)				
